Holding throughout (format): cell-based
Assay [1] concerns the target T1, Nucleotide-binding oligomerization domain-containing protein 1 (Homo sapiens) (UniProt Q9Y239).
T1 sequence (whole entry): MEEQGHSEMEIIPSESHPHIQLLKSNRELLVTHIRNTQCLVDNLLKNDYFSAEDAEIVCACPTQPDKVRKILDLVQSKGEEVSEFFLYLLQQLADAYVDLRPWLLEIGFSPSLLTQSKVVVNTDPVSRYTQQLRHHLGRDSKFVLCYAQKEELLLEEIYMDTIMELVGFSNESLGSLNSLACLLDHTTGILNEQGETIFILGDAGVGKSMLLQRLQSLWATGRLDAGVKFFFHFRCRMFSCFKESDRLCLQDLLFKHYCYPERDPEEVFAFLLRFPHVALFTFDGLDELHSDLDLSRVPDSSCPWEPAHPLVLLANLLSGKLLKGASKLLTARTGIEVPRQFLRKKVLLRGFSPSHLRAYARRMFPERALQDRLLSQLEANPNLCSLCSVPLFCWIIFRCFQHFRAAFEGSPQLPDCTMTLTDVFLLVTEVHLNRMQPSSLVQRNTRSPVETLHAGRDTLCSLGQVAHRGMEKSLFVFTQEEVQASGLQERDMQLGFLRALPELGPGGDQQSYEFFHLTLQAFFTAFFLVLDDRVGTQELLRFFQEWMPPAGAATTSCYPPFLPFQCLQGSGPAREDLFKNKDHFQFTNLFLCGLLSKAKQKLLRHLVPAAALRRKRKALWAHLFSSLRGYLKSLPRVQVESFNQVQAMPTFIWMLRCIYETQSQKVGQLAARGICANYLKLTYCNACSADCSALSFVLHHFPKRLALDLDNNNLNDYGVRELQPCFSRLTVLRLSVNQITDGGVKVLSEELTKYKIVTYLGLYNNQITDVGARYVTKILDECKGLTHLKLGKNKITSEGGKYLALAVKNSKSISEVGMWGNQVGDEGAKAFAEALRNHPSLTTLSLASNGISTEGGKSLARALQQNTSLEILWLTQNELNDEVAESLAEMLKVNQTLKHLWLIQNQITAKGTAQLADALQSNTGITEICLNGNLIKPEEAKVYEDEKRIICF
The assay can be described thus: Antagonist activity at NOD1 in HEK-Blue hNOD1 cells assessed as inhibition of C12-iE-DAP-induced NFkappaB activation-mediated SEAP release at 5 uM preincubated for 3 hrs followed by C12-iE-DAP addition and measured after 20 hrs by spectrophotometric method relative to control. Particulars: time 23.0 hrs.

The target of assay [2] is T2, Nucleotide-binding oligomerization domain-containing protein 1 (Homo sapiens, UniProt Q9Y239).
T2 sequence (Q9Y239 whole entry): T1 sequence (whole entry)
The assay can be described thus: Antagonist activity at NOD1 in HEK-Blue hNOD1 cells assessed as inhibition of C12-iE-DAP-induced NFkappaB activation-mediated SEAP release preincubated for 3 hrs followed by C12-iE-DAP addition and measured after 20 hrs by spectrophotometric method.

Assay [3] concerns the target T3, Nucleotide-binding oligomerization domain-containing protein 2 (Homo sapiens, UniProt Q9HC29). The assay can be described thus: Antagonist activity at NOD2 in HEK-Blue hNOD2 cells assessed as inhibition of MDP-induced NFkappaB activation-mediated SEAP release preincubated for 3 hrs followed by MDP addition and measured after 20 hrs by spectrophotometric method. The procedure, abridged: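 HEK-Blue hNOD2 cells preincubated 3 h with a range of concentrations, then MDP 100 ng/mL for 20 h. SEAP quantified. SRB assay run to exclude cytotoxicity. IC50 by nonlinear semi-logarithmic fit, mean ± SD, n = 3.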

The target of assay [4] is T3, Nucleotide-binding oligomerization domain-containing protein 2. The assay can be described thus: Antagonist activity at NOD2 in HEK-Blue hNOD2 cells assessed as inhibition of MDP-induced NFkappaB activation-mediated SEAP release at 5 uM preincubated for 3 hrs followed by MDP addition and measured after 20 hrs by spectrophotometric method relative to control. Particulars: time 23.0 hrs.

As a reminder, the inhibition is the drop in the measured response relative to a control, in per cent. What is called IC50 is the concentration needed to halve the response being measured.

T3 sequence (Q9HC29 whole entry, the tested form may be a part): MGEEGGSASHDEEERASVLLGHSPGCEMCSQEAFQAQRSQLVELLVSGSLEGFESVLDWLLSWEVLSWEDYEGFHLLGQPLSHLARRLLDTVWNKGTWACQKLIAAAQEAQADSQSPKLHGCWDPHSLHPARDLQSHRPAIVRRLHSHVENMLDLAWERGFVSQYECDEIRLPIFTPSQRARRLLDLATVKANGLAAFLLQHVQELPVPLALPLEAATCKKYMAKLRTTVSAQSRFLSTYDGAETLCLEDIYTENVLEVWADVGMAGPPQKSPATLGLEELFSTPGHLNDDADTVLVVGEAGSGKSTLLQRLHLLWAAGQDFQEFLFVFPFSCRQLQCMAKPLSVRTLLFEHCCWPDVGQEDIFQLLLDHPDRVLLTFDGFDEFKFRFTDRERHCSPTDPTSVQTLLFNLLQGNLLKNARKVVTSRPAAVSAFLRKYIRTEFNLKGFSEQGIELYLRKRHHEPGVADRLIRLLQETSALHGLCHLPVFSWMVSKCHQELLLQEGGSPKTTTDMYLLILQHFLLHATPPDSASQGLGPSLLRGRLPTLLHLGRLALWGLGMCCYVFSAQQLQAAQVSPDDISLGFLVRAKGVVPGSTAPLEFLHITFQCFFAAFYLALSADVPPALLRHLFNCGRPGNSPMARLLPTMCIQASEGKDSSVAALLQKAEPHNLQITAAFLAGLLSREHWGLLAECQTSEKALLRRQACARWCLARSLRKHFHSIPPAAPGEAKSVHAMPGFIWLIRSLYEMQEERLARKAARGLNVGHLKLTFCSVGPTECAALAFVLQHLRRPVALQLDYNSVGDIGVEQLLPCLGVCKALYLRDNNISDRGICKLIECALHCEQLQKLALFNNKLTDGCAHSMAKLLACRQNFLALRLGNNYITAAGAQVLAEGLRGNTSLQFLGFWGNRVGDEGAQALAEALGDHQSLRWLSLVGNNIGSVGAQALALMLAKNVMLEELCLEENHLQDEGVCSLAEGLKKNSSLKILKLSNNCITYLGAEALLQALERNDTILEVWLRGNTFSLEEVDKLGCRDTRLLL

Consider `COC(=O)Cn1cnc2cc(NC(=O)COCc3ccc(C(F)(F)F)cc3)c(Oc3cccc(N4CCOCC4)c3)cc2c1=O`, for which the inhibition in assay [1] (filed as antagonist) stood at 88.9%. Also, the IC50 amounted to 0.65 µM in assay [2] and 0.55 µM in assay [3].
For the compound `CN(C)c1cccc(Oc2cc3c(=O)[nH]cnc3cc2NC(=O)COCc2ccc(C(F)(F)F)cc2)c1`, the inhibition worked out at 50.4% in assay [1] (filed as antagonist) and 54% in assay [4] (filed as antagonist). Further, in assay [3], the IC50 was 0.8 µM.
On to `COC(=O)Cn1cnc2cc(C(=O)NCCOCc3ccc(C(F)(F)F)cc3)c(-c3cccc(F)c3)cc2c1=O`, for which the inhibition in assay [1] (filed as antagonist) was 64%. Also, in assay [2], the IC50 stood at 3.46 µM.
For the compound `CN(C)c1cccc(Oc2cc3c(=O)[nH]cnc3cc2NC(=O)COCc2ccc(C#N)cc2)c1`, the inhibition in assay [1] stood at 30.4%; in assay [4], 19.3%. Moreover, in assay [2], the IC50 worked out at 9.33 µM.
In the case of `COC(=O)Cn1cnc2cc(NC(=O)CCCOc3ccc(C(F)(F)F)cc3)c(Oc3ccc(N(C)C)cc3)cc2c1=O`, in assay [1] (filed as antagonist), the inhibition turned out to be 68.4%. In assay [2], the 50% inhibitory concentration (IC50) was found to be 3.87 µM.
With `COC(=O)Cn1cnc2cc(NC(=O)c3ccc(C#N)cc3)c(Oc3cccc(N(C)C)c3)cc2c1=O`, the inhibition in assay [1] came out at 13.1%.
On to `CN(C)c1cccc(Oc2cc3c(=O)[nH]cnc3cc2NC(=O)c2ccc(C#N)cc2)c1`, for which the inhibition in assay [1] is 19.4%; in assay [4], 13.1%.
For the compound `O=C(NCCCOc1ccc(C(F)(F)F)cc1)c1cc2nc[nH]c(=O)c2cc1-c1cccc(Cl)c1`, in assay [1] (filed as antagonist), the inhibition amounted to 90%. Also, the IC50 in assay [2] and in assay [3] was 0.84 µM each time.
On to `COC(=O)Cn1cnc2cc(NC(=O)COCc3ccc(C(F)(F)F)cc3)c(Oc3ccccc3)cc2c1=O`, for which the inhibition in assay [1] (filed as antagonist) amounted to 50.2%.
Turning to `O=C(NCCOCc1ccc(C(F)(F)F)cc1)c1cc2nc[nH]c(=O)c2cc1-c1cccc(C(F)(F)F)c1`, the inhibition in assay [1] (filed as antagonist) amounted to 72.4%. Further, in assay [2], the IC50 amounted to 4.39 µM.
Regarding `COC(=O)Cn1cnc2cc(C(=O)NCCOCc3ccc(C(F)(F)F)cc3)c(-c3cccc(Cl)c3)cc2c1=O`, the inhibition in assay [1] (filed as antagonist) turned out to be 82.4%. For the same compound, in assay [2], the IC50 is 1.12 µM.
Take `O=C(NCCCc1ccccc1)c1cc2nc[nH]c(=O)c2cc1-c1cccc(C(F)(F)F)c1`: the inhibition in assay [1] came out at 4.06%.
As for `CN(C)c1cccc(Oc2cc3c(=O)[nH]cnc3cc2NC(=O)CCCOc2ccc(C(F)(F)F)cc2)c1`, the inhibition was found to be 59.1% in assay [1] (filed as antagonist) and 58.5% in assay [4] (filed as antagonist). In addition, the concentration for half-maximal inhibition (IC50) in assay [2] was 5.64 µM; in assay [3], 4.77 µM.
For the compound `O=C(NCCCc1ccc(Cl)cc1)c1cc2nc[nH]c(=O)c2cc1-c1cccc(F)c1`, the inhibition in assay [1] (filed as antagonist) worked out at 43.5%.
As to `COC(=O)Cn1cnc2cc(NC(=O)COCc3ccc(Cl)cc3)c(Oc3cccc(N(C)C)c3)cc2c1=O`, the inhibition in assay [1] (filed as antagonist) is 69%. The IC50 in assay [2] is 4.31 µM.
As to `O=C(NCCCc1ccc(Cl)cc1)c1cc2nc[nH]c(=O)c2cc1-c1cccc(C(F)(F)F)c1`, the inhibition in assay [1] was 35%.
For the compound `CN(C)c1cccc(Oc2cc3c(=O)n(CC(=O)N4CCCC(F)(F)C4)cnc3cc2NC(=O)COCc2ccc(C(F)(F)F)cc2)c1`, the figures for the inhibition in assay [1] (filed as antagonist) and in assay [4] (filed as antagonist) were 90.4% and 94.2%, respectively. In addition, the IC50 is 0.14 µM in assay [2] and 0.66 µM in assay [3].
Consider `CN(C)c1cccc(Oc2cc3c(=O)n(CC(=O)N4CCC(F)CC4)cnc3cc2NC(=O)COCc2ccc(C(F)(F)F)cc2)c1`, for which the values for the inhibition in assay [1] (filed as antagonist) and in assay [4] (filed as antagonist) were 89.1% and 94.3%, respectively. Also, the concentration for half-maximal inhibition (IC50) in assay [2] was 0.21 µM; in assay [3] it was 1.11 µM.
In the case of `COC(=O)Cn1cnc2cc(C(=O)NCCCc3ccccc3)c(-c3cccc(F)c3)cc2c1=O`, the inhibition in assay [1] is -0.98%.
Same read-out and setting: the result for `COC(=O)Cn1cnc2cc(NC(=O)CCCOc3ccc(F)cc3)c(Oc3cccc(N(C)C)c3)cc2c1=O` reads 33.5%.
For `COC(=O)Cn1cnc2cc(NC(=O)COCc3ccc(C(F)(F)F)cc3)c(Oc3cccc(N(C)C)c3)cc2c1=O`, the inhibition in assay [1] (filed as antagonist) was 85.4%; in assay [4] (filed as antagonist), 76.9%. Further, the concentration for half-maximal inhibition (IC50) in assay [2] was 1.15 µM; in assay [3], 0.99 µM.
Turning to `O=C(COCc1ccc(C(F)(F)F)cc1)Nc1cc2nc[nH]c(=O)c2cc1Oc1cccc(N2CCOCC2)c1`, the inhibition in assay [1] is 37.6%.
As to `COC(=O)Cn1cnc2cc(NC(=O)COCc3ccccc3)c(Oc3cccc(N(C)C)c3)cc2c1=O`, the inhibition was 47.6% in assay [1] (filed as antagonist) and 35% in assay [4].
Take `COC(=O)Cn1cnc2cc(NC(=O)COCc3ccc(C(F)(F)F)cc3)c(Oc3ccccc3N(C)C)cc2c1=O`: in assay [1] (filed as antagonist), the inhibition was 87.9%. Further, in assay [2], the IC50 is 1.65 µM.
As for `CN(C)c1cccc(Oc2cc3c(=O)n(CC(=O)N4CCC(F)(F)CC4)cnc3cc2NC(=O)COCc2ccc(C(F)(F)F)cc2)c1`, the inhibition stood at 82% in assay [1] (filed as antagonist) and 87% in assay [4] (filed as antagonist). Also, the IC50 was determined as 0.27 µM in assay [2] and 1.18 µM in assay [3].
As to `O=C(NCCCc1ccccc1)c1cc2nc[nH]c(=O)c2cc1-c1cccc(Cl)c1`, in assay [1], the inhibition amounted to 6.6%.
As for `COC(=O)Cn1cnc2cc(C(=O)NCCCc3ccc(Cl)cc3)c(-c3cccc(F)c3)cc2c1=O`, in assay [1] (filed as antagonist), the inhibition is 65.3%. Besides, the IC50 in assay [2] came out at 3.24 µM.
Regarding `COC(=O)Cn1cnc2cc(NC(=O)c3ccc(C(F)(F)F)cc3)c(Oc3cccc(N(C)C)c3)cc2c1=O`, in assay [1], the inhibition was found to be 31.7%.
On to `COC(=O)Cn1cnc2cc(NC(=O)COCc3ccc(C#N)cc3)c(Oc3cccc(N(C)C)c3)cc2c1=O`, for which the inhibition in assay [1] (filed as antagonist) turned out to be 55.7%; in assay [4] (filed as antagonist), 58.7%.
For `COC(=O)Cn1cnc2cc(NC(=O)CCCOc3ccc(C#N)cc3)c(Oc3cccc(N(C)C)c3)cc2c1=O`, the inhibition in assay [1] (filed as antagonist) was found to be 48%.
On the same count and under the same terms, the result for `O=C(NCCCc1ccc(Cl)cc1)c1cc2nc[nH]c(=O)c2cc1-c1cccc(Cl)c1` reads 41.5%.
As for `COC(=O)Cn1cnc2cc(NC(=O)CCCOc3ccc(C(F)(F)F)cc3)c(Oc3cccc(N(C)C)c3)cc2c1=O`, the inhibition in assay [1] (filed as antagonist) was determined as 70.9%. Also, the IC50 in assay [2] came out at 2.65 µM.
For `O=C(NCCOCc1ccc(C(F)(F)F)cc1)c1cc2nc[nH]c(=O)c2cc1-c1cccc(F)c1`, in that order: 56.1% and 4.11 µM.
On to `CN(C)c1cccc(Oc2cc3c(=O)n(CC(=O)N4CCCCC4)cnc3cc2NC(=O)COCc2ccc(C(F)(F)F)cc2)c1`, for which the inhibition was found to be 87.5% in assay [1] (filed as antagonist) and 92.4% in assay [4] (filed as antagonist). In addition, the IC50 is 0.26 µM in assay [2] and 1.75 µM in assay [3].
On to `COC(=O)Cn1cnc2cc(NC(=O)CCCOc3ccc(C(F)(F)F)cc3)c(Oc3ccccc3)cc2c1=O`, for which, in assay [1], the inhibition came out at 28.2%.
On the same count and under the same terms, the same measure for `O=C(NCCCc1ccccc1)c1cc2nc[nH]c(=O)c2cc1-c1cccc(F)c1`: -1.81%.
Take `COC(=O)Cn1cnc2cc(C(=O)NCCCOc3ccc(C(F)(F)F)cc3)c(-c3cccc(Cl)c3)cc2c1=O`: the inhibition in assay [1] (filed as antagonist) was found to be 89.6%. Moreover, the 50% inhibitory concentration (IC50) in assay [2] was determined as 0.89 µM; in assay [3], 1 µM.
As to `COC(=O)Cn1cnc2cc(NC(=O)COCc3ccc(F)cc3)c(Oc3cccc(N(C)C)c3)cc2c1=O`, the inhibition stood at 33.4% in assay [1] and 42.5% in assay [4] (filed as antagonist).
As to `COC(=O)Cn1cnc2cc(C(=O)NCCCc3ccc(Cl)cc3)c(-c3cccc(Cl)c3)cc2c1=O`, the inhibition in assay [1] (filed as antagonist) was 58.2%. Further, the IC50 in assay [2] stood at 1.64 µM.

Values taken from ChEMBL document CHEMBL4706575, “Nonpeptidic quinazolinone derivatives as dual nucleotide-binding oligomerization domain-like receptor 1/2 antagonists for adjuvant cancer chemotherapy” (Eur J Med Chem, 2020).
